This is an account of results in ChEMBL document CHEMBL1121913, “Inactivation of liver alcohol dehydrogenases and inhibition of ethanol metabolism by ambivalent active-site-directed reagents” (J Med Chem, 1981).

The target in data set [1] is T1, Alcohol dehydrogenase (Equus caballus) (UniProt P00327+P00328). As to the kind of experiment: The compound was tested for the ability to inactivate horse liver alcohol dehydrogenase in the presence of 1 mM NAD+k.
For data set [2], the target named is T2, Alcohol dehydrogenase (Homo sapiens) (UniProt P07327+P08319+P00325+P00326+P40394+P11766+P28332). As to the kind of experiment: The compound was tested for the ability to inactivate human liver alcohol dehydrogenase in the presence of 1 mM NAD+k. The gist of the method:
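Human liver ADH, purified on carboxymethyl- and DEAE-cellulose plus (NH₄)₂SO₄ (60%) with 5% ethanol throughout, ethanol dialysed out. Inactivation at 25 °C in 0.1 M Na₂P₂O₇, pH 8, enzyme about 0.2 mg/mL, 0.2 mM reagent; NAD⁺ added 1 min before reagent where used. Apparent second-order constant calculated assuming first order in reagent.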

Data set [3] can be described thus: Percent inhibition of Alcohol dehydrogenase activity in mice liver at dose 0.13 mmol/kg. In kind it is tissue-based. The method, boiled down: (§1)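 Fed male Swiss-Webster mice (20–25 g), four or five per group; compound suspended in sterile 0.9% saline, single i.p. dose 22–24 h before i.p. ethanol 3 g/kg (40% w/v in saline). Tail-vein blood ethanol by GC (1-propanol internal standard); elimination rate = β slope × dose/extrapolated zero-time level. Liver ADH afterwards: homogenate activity with ethanol/NAD⁺ minus 10 mM pyrazole control, per mg protein.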

Data set [4] can be described thus: The compound was tested for the ability to inactivate mouse liver alcohol dehydrogenase in the absence of NAD+K. The gist of the method: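 Mouse liver ADH, fourfold purified ((NH₄)₂SO₄ 45–65% cut, DEAE-cellulose), incubated at about 0.2 mg/mL with 0.2 mM reagent in 0.1 M Na₂P₂O₇ pH 8, 25 °C; coenzyme, when present, added 1 min before inactivator. Apparent second-order rate constant derived assuming reaction first order in reagent.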

Data set [5] is described as follows: The compound was tested for the ability to inactivate mouse liver alcohol dehydrogenase in the presence of 1 mM NAD+K; Slow inactivation.
A short description of data set [6]: The compound was tested for the ability to inactivate rat liver alcohol dehydrogenase in the absence of NAD+K. The method, boiled down:
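Rat liver enzyme purified 15-fold ((NH₄)₂SO₄ 35–75%, DEAE-cellulose). Inactivation with 0.2 mM reagent, 0.1 M pyrophosphate buffer pH 8, 25 °C, enzyme near 0.2 mg/mL; NAD⁺ preincubated 1 min with enzyme before reagent addition. Apparent second-order constants computed on assumption of first-order dependence on reagent.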

The nature of data set [7]: Percent inhibition of Alcohol dehydrogenase activity in rat liver at dose 0.13 mmol/kg. The data set is classed as tissue-based. The method, boiled down:
(§2)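 Male Sprague-Dawley rats (160–200 g), two per experiment; compound suspended in sterile 0.9% saline, single i.p. dose 22–24 h before i.p. ethanol 2 g/kg (40% w/v in saline). Tail-vein blood ethanol by GC (1-propanol internal standard); elimination rate = β slope × dose/extrapolated zero-time level. Liver ADH afterwards: homogenate activity with ethanol/NAD⁺ minus 10 mM pyrazole control, per mg protein.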

The target in data set [8] is T1, Alcohol dehydrogenase (Equus caballus). As to the kind of experiment: The compound was tested for the ability to inactivate horse liver alcohol dehydrogenase in the absence of NAD+k.
Data set [9] concerns Mus musculus. As to the kind of experiment: Percent inhibition of rate of ethanol metabolism in mice at dose 0.13 mmol/kg. The data set is classed as functional. The gist of the method: as §1
The test system of data set [10] is Mus musculus. As to the kind of experiment: Percent inhibition of recovery of rotarod performance in mice at dose 0.13 mmol/kg. In kind it is functional. The gist of the method:
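Mice trained to hang on a 2-cm rod rotating at 7 rpm, two 15-min periods. Reagent given ip 22 h before ethanol 3 g/kg; five mice per dose, five vehicle controls. Impairment = 100(15 − minutes on rod)/15, probit-transformed; t1/2 for regaining 50% performance by regression. Inhibition = [t1/2(treated) − t1/2(control)]/t1/2(treated).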
Background: Falling from the rotarod earlier than controls is read as motor impairment.

A short description of data set [11]: Toxic effect in mice. In kind it is toxicity, organism-based. The following applies: mouse, in vivo. The method, boiled down: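 Male Swiss-Webster mice (20–25 g); single i.p. dose of compound suspended in sterile 0.9% saline. Acute lethality scored over 24 h; LD₅₀ with limits at p ≤ 0.05 from three doses on 15 mice.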
A short description of data set [12]: Toxic effect in rats. The data set is classed as toxicity, organism-based. Conditions: rat, in vivo. The method, boiled down: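 Male Sprague-Dawley rats (160–200 g), two per dose; single i.p. dose of compound suspended in sterile 0.9% saline. Acute lethality scored over 24 h after dosing.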
For another data set, the system named is Rattus norvegicus. As to the kind of experiment: Percent inhibition of rate of ethanol metabolism in rats at dose 0.13 mmol/kg. The data set is classed as functional. The method, boiled down:
as §2

Data set [13] deals with T2, Alcohol dehydrogenase (Homo sapiens). As to the kind of experiment: The compound was tested for the ability to inactivate human liver alcohol dehydrogenase in the absence of NAD+K. The gist of the method: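 Human liver ADH purified by CM- and DEAE-cellulose chromatography and (NH₄)₂SO₄ precipitation, with 5% ethanol removed by dialysis. Enzyme about 0.2 mg/mL with 0.2 mM reagent in 0.1 M Na₂P₂O₇, pH 8, 25 °C, no coenzyme. Apparent second-order rate constant assumes first order in reagent.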

On to `NC(=O)CBr`, for which the Rate constant in data set [1] is 0.000167 M⁻¹ s⁻¹; in data set [2], 0.0483 M⁻¹ s⁻¹; in [4] it was 0.147 M⁻¹ s⁻¹; in data set [5], “Slow inactivation”; in data set [6], 0.0883 M⁻¹ s⁻¹; in [8] it was 0.0267 M⁻¹ s⁻¹. Besides, the Rate constant in data set [13] was found to be 0.0483 M⁻¹ s⁻¹. For the same compound, the inhibition in [3] is 27%; in data set [7], 0%. Besides, the figures for the inhibition in vivo at 130 µmol/kg in the data set with Mus musculus [9], with Mus musculus [10] and in the data set on Rattus norvegicus were 18%, 28% and 11%, respectively. Further, the LD50 in [11] and in [12] was 270 µmol/kg in each case.

In general, inhibition refers to the relative decrease from the control value, in per cent. The low end stands for a response near the control, the high end for a response far below the control. The inhibition in vivo is the drop in the measured response relative to a control, in per cent. Read a high inhibition in vivo as a response far below the control. A word on the LD50: it is the dose expected to kill half of the subjects tested. A low value points to greater toxicity.
